Screening data deposited in PubChem by several laboratories.
MIN6 prolif = inducers of beta-cell replication in MIN6 cells; MIN6 cells proliferation, ATPlite luminescence, 48 h; cells starved in 0.2% serum; 100% = growth in 10% serum; proliferation, % at 10 µM; actives 0.29% (n = 330,000); AID 2380;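 active means compounds whose signal lies at least 3.5 SD above the mean of all wells on their plate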;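 further: 0% = DMSO-treated cells in low-serum medium and 100% = 10% serum control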
SR-BI HDL uptake = mouse SR-BI HDL lipid transfer inhibition. actives 0.96% (n = 320,000). ldlA[mSR-BI] CHO cells, DiI-HDL uptake fluorescence, 3 h. AID 488896. inhibition, % at 12.5 µM;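 active means mean replicate inhibition of at least 70% and a set share of replicates each scoring 70 or more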;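 further: 0% = median of neutral control wells and 100% = median of positive control wells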
Calb FLC = affects C. albicans growth with fluconazole | C. albicans CaCi-2 + fluconazole, Alamar Blue growth, 48 h | growth inhibition, % (no concentration beside the values) | actives 0.57% (n = 300,000) | AID 1979;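 active means growth inhibition above about 58% in most replicates, limit read from the data, passing the limit was not always enough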;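 further: all wells also contain fluconazole at 8 µg/ml as a sub-toxic cotreatment; 0% = median of DMSO wells and 100% = median of geldanamycin control wells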
SR-BI uptake up = SR-BI HDL lipid transfer activation; CHO ldlA[mSR-BI] cells, DiI-HDL uptake fluorescence, 3 h; 100 = double the neutral-control signal; activation, % at 12.5 µM; actives 0.096% (n = 320,000);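 active means mean replicate activation of at least 60% and every replicate at or above 60%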;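 further: 0% = median plate neutral-control signal and 100% = twice that signal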
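Test system: SR-BI-overexpressing, LDLR-lacking CHO cells; Medium: Ham's F12 with 0.5% BSA, HEPES 25 mM, pH 7.4; Schedule: 3 h, 37 °C; Technique: bottom-read fluorescence, 550/595 nm.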
Insulin prom up = MIN6 insulin promoter up-regulation | MIN6 insulin promoter-GFP reporter, high-content imaging; hits give high values | z-score at 5 µM | actives 0.3% (n = 190,000) | AID 1625;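 active means z-score above 3 at 5 µM with at least 500 cells counted in the well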
HTR2A ag = activates the mouse 5-HT2A serotonin receptor; P35363; CHO-K1 mHTR2A beta-arrestin complementation, luminescence; percent of 30 µM serotonin response; activation, % at 7.6 µM; actives 0.66% (n = 360,000); AID 624169;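 active means activation above a run cutoff, the mean activation of all tested compounds plus 3 SD, cut at about 14% in these data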;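 further: 0% = plate median of compound wells and 100% = 30 µM serotonin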
Target sequence (P35363 whole entry, looked up): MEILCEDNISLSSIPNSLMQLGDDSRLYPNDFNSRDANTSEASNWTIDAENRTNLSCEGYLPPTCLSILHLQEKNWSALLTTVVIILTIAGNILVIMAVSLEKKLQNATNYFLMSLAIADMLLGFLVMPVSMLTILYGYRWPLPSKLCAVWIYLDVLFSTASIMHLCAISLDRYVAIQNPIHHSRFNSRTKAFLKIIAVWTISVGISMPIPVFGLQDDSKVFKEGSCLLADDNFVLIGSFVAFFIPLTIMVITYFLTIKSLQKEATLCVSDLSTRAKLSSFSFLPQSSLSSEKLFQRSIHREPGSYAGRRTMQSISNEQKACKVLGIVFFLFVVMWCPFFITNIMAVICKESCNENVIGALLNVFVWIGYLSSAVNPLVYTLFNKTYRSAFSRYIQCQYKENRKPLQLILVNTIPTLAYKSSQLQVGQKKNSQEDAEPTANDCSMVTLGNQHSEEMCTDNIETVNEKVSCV
* marks the source's active call; other numbers are inactive results; ! = not active in a repeat. This is a sample that favours compounds with a hit; in the whole collection about 2.4% have one here.

What do the screens show for `Cc1c(-c2ccc(Br)cc2)nc2ccccn12`?
MIN6 prolif: -2.2; SR-BI HDL uptake: 18.4; Calb FLC: 2.0; SR-BI uptake up: -18.4; Insulin prom up: -0.44; HTR2A ag: -1.5

How did CCc1ccc2c(c1)cc(CN(Cc1ccco1)C(C)=O)c1nnnn12 do in these assays?
MIN6 prolif: 10.8*; SR-BI HDL uptake: 15.7; Calb FLC: -3.5; SR-BI uptake up: -15.7; Insulin prom up: -1.11; HTR2A ag: 5.0

How did CC(=O)c1nn(-c2cccc(Br)c2)cc1C(=O)c1ccc(C)cc1 do in these assays?
MIN6 prolif: -2.4; SR-BI HDL uptake: 2.5; Calb FLC: 94.7*; SR-BI uptake up: -2.5; Insulin prom up: -0.72; HTR2A ag: -3.2

Results for O=C1/C(=C\c2cccc(O)c2O)SC(=S)N1Cc1ccccc1 ?
MIN6 prolif: -4.1; SR-BI HDL uptake: 132.7*; Calb FLC: 3.0; SR-BI uptake up: -132.7; HTR2A ag: 8.2

What do the screens show for `CS(=O)(=O)c1ccc(-c2sc3ccccc3c2C(=O)NCCCN2CCOCC2)cc1`?
MIN6 prolif: 2.0; SR-BI HDL uptake: -1.3; SR-BI uptake up: 1.3; HTR2A ag: -0.9

Results for CCOC(=O)N1CCN(C(=O)CSCC(=O)Nc2nc(-c3ccc(-c4ccccc4)cc3)cs2)CC1 ?
MIN6 prolif: -7.3; SR-BI HDL uptake: 85.4*; Calb FLC: 5.8; SR-BI uptake up: -85.4; Insulin prom up: 1.21; HTR2A ag: -0.3

What do the screens show for `CC(C)(C)c1cc(NCc2ccccn2)n2ncc(-c3ccc(Cl)cc3)c2n1`?
MIN6 prolif: -3.4; SR-BI HDL uptake: 37.9; Calb FLC: -2.1; SR-BI uptake up: -37.9; Insulin prom up: -0.91; HTR2A ag: -4.7

Results for C/C(CC(=O)NCc1ccc(F)cc1)=N\NC(N)=S ?
MIN6 prolif: -1.0; SR-BI HDL uptake: 86.7*; Calb FLC: -6.7; SR-BI uptake up: -86.7; HTR2A ag: 1.4

Results for CN1CCOC(=O)/C1=N/Nc1cc(Cl)ccc1Cl ?
MIN6 prolif: -4.0; SR-BI HDL uptake: 15.4; Calb FLC: -13.2; SR-BI uptake up: -15.4; HTR2A ag: -0.6

What do the screens show for `COC1(C)CC2C(CC1OC(=O)c1cc([N+](=O)[O-])cc([N+](=O)[O-])c1)C2(C)C` (configuration not stated)?
MIN6 prolif: -4.0; SR-BI HDL uptake: 93.2*!; Calb FLC: -2.5; SR-BI uptake up: -66.7; HTR2A ag: 2.3

How did CCOC(=O)c1c(-c2cccs2)csc1NC(=O)C(C)(C)C do in these assays?
MIN6 prolif: -1.7; SR-BI HDL uptake: 10.8; Calb FLC: -2.8; SR-BI uptake up: -10.8; Insulin prom up: 0.33; HTR2A ag: -1.4

What do the screens show for `BrC(=C\c1ccccc1)/C=N/n1cnnc1`?
SR-BI HDL uptake: -5.0; Calb FLC: 86.2*; SR-BI uptake up: 5.0; Insulin prom up: -0.47; HTR2A ag: -1.7

What do the screens show for `CCCN(CC(=O)Nc1ccccc1C)C(=O)/C=C/c1ccc(OC)c(OC)c1`?
HTR2A ag: 1.4

What do the screens show for `COc1ccc(/C=N/NC(=O)c2nnn(-c3nonc3N)c2-c2cccc(OC)c2)cc1`?
MIN6 prolif: 1.6; SR-BI HDL uptake: 30.0; Calb FLC: -0.4; SR-BI uptake up: -30.0; HTR2A ag: -3.9

Results for O=C(NC(c1ccccc1)c1ccsc1)C1CCN(CCOc2ccc(Cl)cc2Cl)CC1 (configuration not stated) ?
HTR2A ag: -1.1

Results for Nc1nc(CN2CCN(Cc3ccccc3)CC2)nc(N2CCCc3ccccc32)n1 ?
MIN6 prolif: 2.0; SR-BI HDL uptake: -8.8; Calb FLC: 7.3; SR-BI uptake up: 8.8; Insulin prom up: 0.94; HTR2A ag: -6.5

What do the screens show for `O=c1c(N=Nc2ccc(O)cc2)c(-c2ccccc2)[nH]n1-c1ccc([N+](=O)[O-])cc1`?
MIN6 prolif: -6.9; SR-BI HDL uptake: 107.3*; Calb FLC: 13.1; SR-BI uptake up: -107.4; Insulin prom up: 0.19; HTR2A ag: 0.4

What do the screens show for `Cc1nn(C(=O)c2nn(C)cc2[N+](=O)[O-])c(C)c1Br`?
MIN6 prolif: -1.9; SR-BI HDL uptake: -9.0; Calb FLC: -4.6; SR-BI uptake up: 9.0; Insulin prom up: 0.09; HTR2A ag: 29.9*

What do the screens show for `CCOc1cccc(C(=O)Nc2nc(-c3ccc(S(=O)(=O)N4CCOCC4)cc3)cs2)c1`?
MIN6 prolif: -1.1; SR-BI HDL uptake: 78.6*; Calb FLC: -9.7; SR-BI uptake up: -78.6; Insulin prom up: 0.79; HTR2A ag: 5.6

What do the screens show for `COCCn1c(=NC(=O)c2ccc(S(=O)(=O)N3CCc4ccccc4C3)cc2)sc2cc(OC)ccc21`?
MIN6 prolif: 0.0; SR-BI HDL uptake: 71.8*; Calb FLC: 8.8; SR-BI uptake up: -71.8; Insulin prom up: 0.01; HTR2A ag: -3.6

How did O=C(O)Cc1ccc(N2N=C(c3ccccc3)CC2=O)cc1 do in these assays?
HTR2A ag: 1.2

How did COc1ccc(/C=C(\C#N)C(=O)Nc2cccc3ncccc23)cc1OC do in these assays?
MIN6 prolif: -2.0; Calb FLC: 10.1; Insulin prom up: 0.45; HTR2A ag: 5.3

Results for CCCC(=O)NC(c1ccccc1OC)c1ccc2cccnc2c1O (configuration not stated) ?
MIN6 prolif: -6.4; SR-BI HDL uptake: -14.6; Calb FLC: 101.4*; SR-BI uptake up: 14.6; Insulin prom up: -3.89; HTR2A ag: -3.3

How did O=C(NC(c1ccccc1)c1ccccc1)c1ccc(=O)[nH]n1 do in these assays?
MIN6 prolif: -2.8; SR-BI HDL uptake: 10.2; Calb FLC: -3.3; SR-BI uptake up: -10.2; Insulin prom up: -1.36; HTR2A ag: -5.3

How did O=C(Nc1ccc(Cl)cc1)C1C2C=CC3(O2)C1C(=O)N(CCCN1CCCCC1)C3C(=O)NC1CCCCC1 (configuration not stated) do in these assays?
MIN6 prolif: 2.4; Calb FLC: -6.4; HTR2A ag: -7.4

Results for COC(=O)Cn1c2ccc(F)cc2c2nc(C)sc21 ?
MIN6 prolif: 3.5; SR-BI HDL uptake: -4.6; Calb FLC: 1.7; SR-BI uptake up: 4.6; Insulin prom up: 0.18; HTR2A ag: -1.2

Results for COC(=O)c1c(C)[nH]c(C(=O)C(C)OC(=O)C2CC(=O)N(CCc3ccccc3)C2)c1C (configuration not stated) ?
MIN6 prolif: -3.8; SR-BI HDL uptake: 44.6; SR-BI uptake up: -44.6; HTR2A ag: -10.8
